# HKDC1 inhibitor = blocks human hexokinase HKDC1 activity; recombinant HKDC1, G6PDH/diaphorase resazurin coupled fluorescence; actives 0.16% (n = 340,000); inhibition, % at 20 µM;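 active means inhibition above about 35% when tested at 20 µM, limit read from the data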;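 further: plate controls were DMSO wells with enzyme for no effect and DMSO wells lacking enzyme for full effect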
#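 System: Recombinant HKDC1 hexokinase | Amount: HKDC1 at 5 µg/mL | Reagent: Glucose with 1 mM ATP | Doses: Single 20 µM dose | Incubation: Reaction time 90 min, room temperature, protected from light | Signal: Coupled resazurin fluorescence, excitation 525 nm, emission 613 nm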
# HSF-1 act = increases HSF-1 driven luciferase reporter signal. NIH3T3-HGL HSF-1 luciferase reporter, MG132, 8 h; 100% = twice DMSO control signal. AID 504408. activation, % at 9 µM. actives 1.7% (n = 300,000);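 active means mean replicate activation of at least 50% with a set share of replicates each reaching 50%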;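 further: 0% = median of the neutral control wells and 100% = twice that signal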
# Hsp70 act = Hsp70 transcriptional activation, primary screen; HeLa Hsp70 promoter luciferase reporter, luminescence; scaled: vehicle 0, proteasome-inhibitor control 100%; activation, % at 10 µM; actives 0.04% (n = 200,000); AID 1203;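 active means activation above the mean across all tested compounds plus 3 SD, cutoff set per campaign, cut at about 5.5% in these data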;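 further: 100% = MG132 at 30 µM as the positive control and 0% = DMSO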
# HSF1 inhib = HSF1 inhibition. NIH3T3-HGL HSE-luciferase, MG132-induced, luminescence 8 h; hits give low values. activity change, negative = inhibition, % at 7.5 µM (by protocol). actives 0.77% (n = 300,000). AID 2098;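 active means more than half of replicate wells show activity change below -50%, luminescence cut by over half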;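 further: luciferase reports HSF-1 transcriptional activity via heat shock element; 0% = median of DMSO wells and -100% = zero luminescence signal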
# HSP90 refold inh = inhibitors of HSP90 luciferase refolding in rabbit reticulocyte lysate | luciferase refolding luminescence, 3 h | inhibition, % at 5.6 µM | actives 0.91% (n = 290,000) | AID 1789;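 active means inhibition above the screen-wide mean plus 3 SD, computed separately per campaign, cut at about 16% in these data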;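 further: 0% = DMSO wells and 100% = 60 µM geldanamycin wells; inhibitors lower the luminescence because luciferase stays unfolded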
# Tb hexokinase = T. brucei hexokinase 1 inhibition; inhibition, % at 10 µM; AID 1430; recombinant TbHK1, G6PDH-coupled NADH A340; actives 0.11% (n = 220,000);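 active means inhibition of 50% or more in the single-dose primary screen; inactive means inhibition below 50%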
# * marks the source's active call; other numbers are inactive results; x = no result given. This is a sample that favours compounds with a hit; in the whole collection about 3.1% have one here.
SMILES,HKDC1 inhibitor,HSF-1 act,Hsp70 act,HSF1 inhib,HSP90 refold inh,Tb hexokinase
C=CCN(CC(O)c1cccc([N+](=O)[O-])c1)C(C)CCc1ccccc1 (centres undefined),-5,-83,x,-78*,-3,2
O=C(Nc1cccc(NC(=O)c2ccccc2Cl)c1)c1ccc([N+](=O)[O-])o1,3,97*,x,55,1,x
Cc1occc1C(=O)N=Nc1c(O)[nH]c2ccc(Br)cc12,x,50*,0,20,-1,-19
CSc1ccccc1NC(=O)C(=O)c1c[nH]c2ccccc12,-2,62*,0,27,-3,3
Cc1ccc(OC(=O)COc2ccccc2)c(-n2nc3ccccc3n2)c1,2,51*,0,41,-5,0
CN(C)c1nc(NC(C)(C)C)nc(SCC(=O)Nc2ccccc2)n1,3,66*,0,22,-2,4
COc1ccc(C(=O)CC(=O)C(=O)Nc2ccccc2)cc1,-1,27,x,8,-1,x
CC(=O)c1cccc(NC(=O)CN2CCN(Cc3ccccc3)CC2)c1,-2,-15,x,-2,0,x
CC(C)CN(CC(C)C)c1nc(N)c(C#N)c(CC#N)c1C#N,2,132*,0,112,5,-19
CN(C(=O)COc1ccc(Oc2ccccc2)cc1)C1CCS(=O)(=O)C1 (centres undefined),-1,5,x,4,-5,x
Clc1ccc(-c2nnc(SCc3ccon3)o2)c(Cl)c1,-7,58*,0,20,1,-1
COc1ccc(NC(=S)Nc2ccc(OC)cc2OC)c(OC)c1,-3,0,0,0,-4,-9
CCn1c(SCC(=O)N2CCOCC2)nc2oc3c(Cl)cc(Cl)cc3c(=O)c2c1=O,x,121*,0,66,-3,-13
CS(=O)(=O)c1nc(-c2ccccc2)cc(-c2ccccc2)c1C#N,9,167*,0,159,-4,-6
CC1CCN(CCCNC(=O)COc2cc(=O)n(C)c3ccccc23)CC1,-7,57*,0,21,-3,3
CCCCc1ccc(NC(=S)N2CCCC2)cc1,2,x,x,x,16,x
O=C(CCNS(=O)(=O)c1ccc(F)c(Cl)c1)NCc1ccccc1F,-7,x,x,x,x,x
Nc1ccc(C2=Nc3cccc4cccc(c34)N2)cc1,-1,73*,0,31,2,-20
O=C(N/N=C/c1ccc(Br)o1)c1ccc2c(c1)OCCO2,2,-81,1,-79*,1,-38
CCCC[C@@H]1CNC(=O)C(=O)N1CCc1cccc2ccccc12,x,-75,x,-69*,x,x
CCn1c(-c2ccccc2)c(C(=O)CCl)c2ccccc21,18,98*,0,60,-2,-4
COc1cc(C2Nc3ccccc3C(=O)N2c2ccccc2OC)ccc1O (centres undefined),-1,20,1,14,-5,-12
CCC(CC)C(=O)Oc1c(C(=O)N(C)C)cccc1-c1ccccc1,-3,x,x,x,x,x
COC(=O)c1nc(Cl)c(Cl)c(N)c1Cl,-5,-77,0,-72*,-2,-1
Cc1cccc(N2C(=O)CS/C2=N\NC(=O)c2ccc(Br)cc2)c1C,-10,-78,-1,-72*,3,0
SMILES,HKDC1 inhibitor,HSF-1 act,Hsp70 act,HSF1 inhib,HSP90 refold inh,Tb hexokinase
O=C(CN1C(=O)NC2(CCCc3ccccc32)C1=O)Nc1cc(F)ccc1F (centres undefined),3,4,x,1,x,x
CCC(C(=O)NC(C)(C)C)N(Cc1ccco1)C(=O)CNS(=O)(=O)c1ccc(OC)cc1 (centres undefined),-6,-4,x,-5,4,x
COc1cc(C(c2c(C)[nH][nH]c2=O)c2c(C)[nH][nH]c2=O)cc(Br)c1OC,1,16,x,16,-3,x
COc1ccc(S(=O)(=O)N2CCCC(N(C)CCc3ccccc3)C2)cc1OC (centres undefined),2,2,x,3,-1,x
C=CCNC(=O)c1ccc(NC(=O)CC2SC(N3CCCC3)=NC2=O)cc1 (centres undefined),-2,-5,x,-3,x,x
CCOC(=O)c1c(C)[nH]c(C(=O)OCc2ccc(C)cc2)c1C,1,16,x,11,-3,x
O=S(=O)(NCC1(N2CCOCC2)CCCCC1)c1ccc(Cl)cc1C(F)(F)F,-1,-2,x,0,-8,x
COC(=O)C1CCN(C(=O)COC(=O)c2cccc(NS(=O)(=O)c3ccccc3)c2)CC1,-4,8,x,10,x,x
CCCn1c(SCC(=O)c2c(C)[nH]c(C)c2C(=O)OCC)nc2ccccc21,-7,-70,0,-61*,-1,37
Cc1nn(C)c(Oc2ccccc2)c1CCNS(=O)(=O)c1ccc(Cl)cc1,4,55*,0,9,0,-1
CC1CCCCC1N(C)C1CCN(C(=O)CNC(=O)/C=C/c2cccc(Cl)c2)CC1 (centres undefined),-5,-12,x,-2,3,x
CCOc1ccc2nc(SCc3ccccc3C#N)sc2c1,-1,115*,0,68,-1,7
O=C(O)/C=C\c1cccc(-n2nnnc2SCc2ccccc2F)c1,7,15,x,3,-2,x
CCOC(=O)c1ccc(Oc2cn[nH]c2-c2ccc(O)cc2O)cc1,-4,10,x,7,-2,-1
O=C1OC2(CCCCC2)OC(=O)C1=CNc1ccc2c(c1)OCO2,-2,5,0,-1,3,-9
O=C(Nc1ccccc1N1CCCCC1)c1ccc(-c2cccc(Cl)c2)o1,-12,-8,0,-1,-1,-9
COc1ccc(-c2nn(-c3ccccc3)cc2C(=O)O)cc1OC,-7,6,0,-7,6,3
CCOCCCNC(=S)N(Cc1ccco1)Cc1cc2cc3c(cc2[nH]c1=O)OCCO3,-7,38,0,28,2,-12
COc1ccc(NC(=S)N(C(C)C)C2CCN(C(C)C)CC2)cc1Cl,x,-5,x,5,0,x
O=C(NCCc1ccccc1)C(=O)c1cn(CC(=O)N2CCCC2)c2ccccc12,-18,52*,x,18,1,x
CC1Cc2ccccc2N1C(=O)CSc1ncccc1C(=O)O (centres undefined),9,-81,-1,-78*,-2,2
CCOC(=O)N1CCN(Cc2ccc3ccccc3c2)CC1,-5,-16,x,-4,-6,x
Cc1ccc(C(=O)N2CCN3C(=O)c4ccccc4C23c2ccc(Cl)cc2)cc1 (centres undefined),7,2,0,2,4,-6
CN(C)c1nc(NCc2ccccc2)nc(SCC(=O)Nc2ccccc2)n1,11,13,0,2,0,0

# Screens from PubChem BioAssay.
